Assay results from ChEMBL document CHEMBL1129668 (J Med Chem, 1996).

Assays:
[1] = molecular target: Sodium-dependent dopamine transporter (Rattus norvegicus, UniProt P23977); experiment: In vitro binding affinity towards dopamine transporter in rat striatal membranes by […] displacement.; assay type: cell membranes, Striatum, Membrane
Outline: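 Crude membranes of rat corpus striatum in Tris-citrate buffer (pH 7.4) with Na+ and Mg2+ (4 mM). Six concentrations, duplicate; computer-fit IC50 converted to Ki via Cheng–Prusoff relation using radioligand K_d.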

[2] = molecular target: Norepinephrine transporter (Rattus norvegicus, UniProt Q9WTR4); experiment: In vitro binding affinity towards Norepinephrine transporter rat cerebral cortical homogenates by [3H]nisoxetine displacement.
Outline: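 Crude membrane fraction of rat frontoparietal cerebral cortex in 50 mM Tris-HCl (pH 7.4) with Na+, K+ (5 mM). Typically six concentrations in duplicate; curves computer-fit for IC50, converted to Ki = IC50/(1 + [L]/K_d).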

[3] = molecular target: Monoamine transporters; Norepininephrine & dopamine (Rattus norvegicus) (UniProt P23977+Q9WTR4); experiment: Selectivity for Dopamine and Norepinephrine transporters; assay type: protein assay
[4] = molecular target: Sodium-dependent serotonin transporter (Rattus norvegicus, UniProt P31652); experiment: In vitro binding affinity towards serotonin transporter in rat cerebral cortical homogenates by [3H]paroxetine displacement.
[5] = molecular target: Monoamine transporters; serotonin & dopamine (Rattus norvegicus) (UniProt P31652+P23977); experiment: Selectivity for Dopamine and Serotonin transporters; assay type: protein assay
Sequence of Monoamine transporters; serotonin & dopamine (Rattus norvegicus) (P23977 whole entry, looked up): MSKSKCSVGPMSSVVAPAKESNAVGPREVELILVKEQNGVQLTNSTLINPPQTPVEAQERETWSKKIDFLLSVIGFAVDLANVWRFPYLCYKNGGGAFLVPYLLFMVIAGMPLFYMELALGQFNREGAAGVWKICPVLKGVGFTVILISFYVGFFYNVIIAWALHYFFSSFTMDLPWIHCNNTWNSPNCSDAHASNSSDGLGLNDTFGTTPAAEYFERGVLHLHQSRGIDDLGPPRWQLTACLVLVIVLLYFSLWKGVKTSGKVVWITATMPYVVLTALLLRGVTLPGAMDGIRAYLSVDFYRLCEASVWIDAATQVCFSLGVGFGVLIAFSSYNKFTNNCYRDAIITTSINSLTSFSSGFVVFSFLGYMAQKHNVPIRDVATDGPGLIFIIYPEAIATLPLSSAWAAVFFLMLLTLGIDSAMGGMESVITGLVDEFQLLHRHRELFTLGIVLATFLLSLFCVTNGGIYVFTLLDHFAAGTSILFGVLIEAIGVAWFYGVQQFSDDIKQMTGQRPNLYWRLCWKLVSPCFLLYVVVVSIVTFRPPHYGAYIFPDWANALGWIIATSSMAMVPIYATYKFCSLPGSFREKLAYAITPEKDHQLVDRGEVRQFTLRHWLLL
Sequence of Monoamine transporters; serotonin & dopamine (Rattus norvegicus) (P31652 whole entry, looked up): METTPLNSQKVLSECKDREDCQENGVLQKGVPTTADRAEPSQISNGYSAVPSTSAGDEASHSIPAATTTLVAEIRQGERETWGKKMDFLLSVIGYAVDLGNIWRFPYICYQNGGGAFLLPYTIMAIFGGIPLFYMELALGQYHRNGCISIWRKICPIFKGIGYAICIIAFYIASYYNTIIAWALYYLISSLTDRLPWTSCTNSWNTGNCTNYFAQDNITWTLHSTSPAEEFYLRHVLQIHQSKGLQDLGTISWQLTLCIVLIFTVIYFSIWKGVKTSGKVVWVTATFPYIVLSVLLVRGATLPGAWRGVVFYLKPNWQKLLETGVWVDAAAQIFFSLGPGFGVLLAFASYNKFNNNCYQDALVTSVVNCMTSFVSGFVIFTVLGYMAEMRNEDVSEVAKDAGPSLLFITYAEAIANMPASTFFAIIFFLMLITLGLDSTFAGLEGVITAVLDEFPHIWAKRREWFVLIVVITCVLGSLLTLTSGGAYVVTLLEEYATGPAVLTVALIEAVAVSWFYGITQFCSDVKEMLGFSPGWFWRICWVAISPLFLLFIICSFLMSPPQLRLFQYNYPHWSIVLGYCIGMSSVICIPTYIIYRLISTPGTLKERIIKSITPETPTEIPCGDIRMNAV

Sequence of Sodium-dependent serotonin transporter (P31652 whole entry): as the sequence (P31652 whole entry, looked up) above
Sequence of Sodium-dependent dopamine transporter (P23977 whole entry): as the sequence (P23977 whole entry, looked up) above
Sequence of Norepinephrine transporter (Q9WTR4 whole entry): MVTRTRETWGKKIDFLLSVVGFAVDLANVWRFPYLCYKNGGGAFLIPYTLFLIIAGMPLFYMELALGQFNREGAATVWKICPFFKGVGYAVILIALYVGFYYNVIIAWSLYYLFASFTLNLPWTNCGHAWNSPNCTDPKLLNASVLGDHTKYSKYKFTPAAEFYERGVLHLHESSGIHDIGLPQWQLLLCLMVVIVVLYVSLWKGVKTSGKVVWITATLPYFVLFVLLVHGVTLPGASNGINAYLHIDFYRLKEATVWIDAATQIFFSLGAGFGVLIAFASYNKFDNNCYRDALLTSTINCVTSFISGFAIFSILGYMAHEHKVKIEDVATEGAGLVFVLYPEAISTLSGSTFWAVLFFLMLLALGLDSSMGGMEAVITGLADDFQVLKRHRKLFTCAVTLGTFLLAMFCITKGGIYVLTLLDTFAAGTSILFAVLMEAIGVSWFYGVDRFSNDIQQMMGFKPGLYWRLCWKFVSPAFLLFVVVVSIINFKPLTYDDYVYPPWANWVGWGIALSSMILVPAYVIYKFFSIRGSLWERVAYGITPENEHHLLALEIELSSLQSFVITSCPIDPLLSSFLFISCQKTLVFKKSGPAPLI

Compound	Ki [1] [nM]	Ki [2] [nM]	Selectivity [3]	Ki [4] [nM]	Selectivity [5]
COC(=O)[C@@H]1C2CCC(C[C@@H]1c1ccc(I)cc1)N2CC(=O)N(C)C (stereo partly specified)	12.2	522	42.8	6.4	0.524
COC(=O)C1C(c2ccc(I)cc2)CC2CCC1N2C(=O)C(C)C (stereo unspecified)	2100	> 10000	> 4.8	102	0.049
COC(=O)C1C(c2ccc(I)cc2)CC2CCC1N2CC(OC)OC (stereo unspecified)	6.8	110	16.2	1.69	0.249
COC(=O)CN1C2CCC1C(C(=O)OC)C(c1ccc(I)cc1)C2 (stereo unspecified)	11.9	29.1	2.5	0.81	0.068
COC(=O)C1C(c2ccc(I)cc2)CC2CCC1N2CC1CC1 (stereo unspecified)	4.3	198	45.6	1.3	0.302
COC(=O)C1C(c2ccc(I)cc2)CC2CCC1N2CCCCl (stereo unspecified)	3.1	96	31	0.32	0.1
CC(C)OC(=O)C1C(c2ccc(I)cc2)CC2CCC1N2CCF (stereo unspecified)	4.4	> 10000	> 2300	21.7	4.9
COC(=O)C1C(c2ccc(I)cc2)CC2CCC1N2CCCOS(C)(=O)=O (stereo unspecified)	36.3	5000	138	17.3	0.477
COC(=O)[C@@H]1C2CCC(C[C@@H]1c1ccc(I)cc1)N2CCCN1C(=O)c2ccccc2C1=O (stereo partly specified)	9.1	73.7	8.1	0.59	0.065
COC(=O)C1C(c2ccc(I)cc2)CC2CCC1N2C (stereo unspecified)	1.4	2.8	2		0.32
COC(=O)C1C(c2ccc(I)cc2)CC2CCC1N2CCCBr (stereo unspecified)	2.56	164	64.1	0.35	0.137
COC(=O)C1C(c2ccc(I)cc2)CC2CCC1N2CCF (stereo unspecified)	4	93	23.2	0.14	0.035
COC(=O)[C@H]1[C@@H](c2ccc(F)cc2)C[C@H]2CC[C@H]1N2C		635		181	
COC(=O)C1C(c2ccc(I)cc2)CC2CCC1N2CCCF (stereo unspecified)	3.5	63	18	0.11	0.032
COC(=O)C1C(c2ccc(I)cc2)CC2CCC1N2CC(F)F (stereo unspecified)	15.1	> 5000	> 330	9.6	0.636
CC(C)OC(=O)C1C(c2ccc(I)cc2)CC2CCC1N2CCCF (stereo unspecified)	1.2	10000	8300	48.7	40.6
COC(=O)C1C(c2ccc(I)cc2)CC2CCC1N2CCCO (stereo unspecified)	5.39	217	40.3	2.5	0.463
COC(=O)C1C(c2ccc(I)cc2)CC2CCC1N2CCCI (stereo unspecified)	38.9	5000	129	8.84	0.227
